Data from PMC6997517 (EBioMedicine, 2020).

Experiments:
[1] = test system: TLR7/8; test: TNF-α secretion, R848; type: cell-based, murine; conditions: TIP3 at 50 μM
In short: (§1)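 RAW264.7 cells seeded at 2 × 10^5/well (96-well) or 5 × 10^5/well (24-well), grown overnight, then treated with test compound. Stimulus: poly(I:C), CpG-ODN (15), FSL-1 (16) or R848 (17). Supernatant cytokines read after 24 h by mouse ELISA kits (IFN-β, IL-6, TNF-α). Cells kept at 37 °C, 5% CO2.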

[2] = test system: TLR4; test: Quantitative RT-PCR, LPS-stimulated THP-1 cells; type: cell-based, human; conditions: TIP3 50 μM 1 h, then LPS 4 h; normalized to GAPDH
In short: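 THP-1 cells pretreated with test compound (50 μM) for 1 h, then LPS (100 ng/ml) added for 4 h. Total RNA extracted with TRIzol and cDNA synthesised. SYBR Green qPCR run with primers for IL-1β, IL-6, IL-8, TNF-α, with β-actin and GAPDH as references. Relative expression calculated by the ΔΔCt method.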

[3] = test system: TLR4; test: Immunofluorescence confocal microscopy of p-p65, LPS-stimulated RAW264.7 cells; type: cell-based, murine; conditions: TIP3 50 μM, 1 h before LPS 100 ng/ml
In short: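 RAW264.7 cells seeded on coverslips (2 × 10^5/well) and grown overnight. Stained with anti-p-p65 (1:1000, 2 h), then Alexa Fluor 546 secondary for 1 h. Nuclei stained with 5 µM Hoechst 33258. Fluorescence intensity quantified by confocal microscopy.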

[4] = test system: TLR4-mediated NLRP3 inflammasome; test: NLRP3 inflammasome activation, IL-1β secretion, LPS-primed THP-1 cells; type: cell-based, human; conditions: THP-1 primed with LPS, activated with Nigericin; n ≥ 3
[5] = test system: TLR9; test: TNF-α secretion, CpG-ODN-stimulated RAW264.7 cells; type: cell-based, murine; conditions: TIP3 at 50 μM
In short: as §1

[6] = test system: HEK-Blue™ hTLR4 cells; test: MTT cell viability, HEK-Blue hTLR4 cells; type: cell-based, human; conditions: n ≥ 3
In short: (§2)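 MTT colourimetric viability assay. HEK-Blue hTLR4 cells (high-glucose DMEM, 10% FBS, normocin) seeded at 5 × 10^4/well. RAW264.7 cells seeded at 2 × 10^5/well. Both grown overnight before exposure to test compound.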

[7] = test system: TLR2/6; test: TNF-α secretion, FSL-1-stimulated RAW264.7 cells; type: cell-based, murine; conditions: TIP3 at 50 μM
In short: as §1

[8] = test system: TLR4; test: Western blot, LPS-stimulated RAW264.7 cells; type: cell-based, murine
In short: (§3)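 Total protein extracted with M-PER reagent and quantified by BCA. Membranes incubated with primary antibodies overnight at 4 °C, washed in PBS/0·1% Tween 20, then HRP-conjugated secondary (1:1000) for 2 h. Bands detected by enhanced chemiluminescence, with β-actin as loading reference.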

[9] = test system: CIA mice; test: Collagen-induced arthritis; type: in vivo, mouse (DBA/1 J)
In short: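 Male DBA/1J mice (6–7 weeks, 20–23 g) immunised at tail base with 100 μg chicken type II collagen in an equal volume of complete Freund's adjuvant (day 0), boosted day 20. Groups of n = 7. Test compound (2·5 or 10 nmol/g) or methotrexate (2 mg/kg) in saline given i.p. once daily from day 22. Body weight, paw volume and arthritis index tracked. […] (maximum 16), twice weekly.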

[10] = test system: TLR4; test: Western blot, LPS-stimulated hPBMCs; type: cell-based, human
In short: as §3

[11] = test system: RAW264.7 cells; test: MTT cell viability, RAW264.7 cells; type: cell-based, murine; conditions: 50 μM
In short: as §2

[12] = test system: TLR3; test: Cytokine ELISA, poly; type: cell-based, murine; conditions: 24 h
In short: as §1

[13] = test system: TLR3; test: Cytokine ELISA, poly; type: cell-based, human; conditions: hMNCs, poly(I:C)
In short: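 Commercial human mononuclear cells kept in RPMI 1640 (2·05 mM L-glutamine, 10% FBS, penicillin/streptomycin). Seeded at 2 × 10^5/well and grown overnight. Stimulated with LPS or poly(I:C) alongside test compound. After 24 h, supernatant IL-6 and TNF-α measured by human sandwich ELISA.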

[14] = test system: TLR4; test: NO secretion assay, LPS-stimulated mBMDMs; type: cell-based, mouse
In short: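 Bone marrow macrophages from C57BL/6J femurs/tibiae, differentiated with M-CSF (25 ng/ml) for 3–4 days and replated 24 h before use. Seeded at 2 × 10^5/well, grown overnight. Pretreated with test compound for 1 h, then co-treated with LPS. Extracellular NO in supernatant measured with a nitric oxide detection kit by absorbance at 550 nm.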

[15] = test system: CIA mice; test: Micro-CT and histology of knee joints, CIA model; type: in vivo, mouse (DBA/1 J)
In short: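 DBA/1J collagen-induced arthritis mice, dosed i.p. daily from day 22. Knee bone samples fixed in 10% formalin and scanned by in vivo micro-CT. Bone mineral density measured at 1 mm below the top of the tibia within a set region of interest. Joint sections stained with H&E and examined for synovial hyperplasia, pannus, immune-cell infiltration and joint-space narrowing.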

[16] = test system: TLR4; test: Cytokine ELISA, LPS-stimulated THP-1-derived macrophages; type: cell-based, human
In short: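 THP-1 cells grown in RPMI 1640 with 10% FBS and differentiated to macrophages with 80 nM PMA for 24 h. Seeded at 2 × 10^5/well (96-well) or 5 × 10^5/well (24-well) and grown overnight. After 24 h of treatment with test compound and LPS, secreted IL-6 and TNF-α in supernatants were quantified by ELISA.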

[17] = PAP-TIP3 10 nmol/g, treatment started from day 35

## DYDVCVCH [TIP3]
[1]
  TNF-α secretion mediated by TLR7, TLR8: somewhat weak inhibition
[2]
  IL-1β mRNA expression: inhibited LPS-induced mRNA expression
  IL-6 mRNA expression: inhibited LPS-induced mRNA expression
  IL-8 mRNA expression: inhibited LPS-induced mRNA expression of these cytokines and of IL-8
  TNF-α mRNA expression: inhibited LPS-induced mRNA expression
[3]
  LPS-induced p65 phosphorylation (confocal): decreased the LPS-induced p65 phosphorylation
[4]
  IL-1β secretion: dose-dependently inhibits IL-1β secretion in LPS-primed cells
[5]
  TNF-α secretion mediated by TLR9: somewhat weak inhibition
[6]; 12·5 to 50 μM
  cell viability / cytotoxicity: did not show any significant cytotoxicity
[6]; high concentration, 100 μM
  cell viability / cytotoxicity: slight cytotoxicity
[7]
  TNF-α secretion mediated by TLR2/6: somewhat weak inhibition
[8]
  ATF3 expression: hindered the LPS-induced expression of activating transcription factor 3 (ATF3)
  COX2 expression: represses the LPS-induced extracellular secretion of NO and the expression of iNOS and COX2 in a dose-dependent manner
  Iκ-Bα degradation: inhibiting Iκ-Bα degradation
  iNOS expression: represses the LPS-induced extracellular secretion of NO and the expression of iNOS and COX2 in a dose-dependent manner
  phosphorylation of ERK: inhibiting the phosphorylation of c-Jun N-terminal kinase (JNK), p38 MAPK, extracellular signal–regulated kinase (ERK)
  phosphorylation of IRF3 (p-IRF3): inhibiting Iκ-Bα degradation, and phosphorylation of the p65 subunit of NF-κB, and IRF3
  phosphorylation of JNK: inhibiting the phosphorylation of c-Jun N-terminal kinase (JNK)
  phosphorylation of p38: inhibiting the phosphorylation of c-Jun N-terminal kinase (JNK), p38 MAPK
  phosphorylation of p65 subunit of NF-κB (p-p65): inhibiting Iκ-Bα degradation, and phosphorylation of the p65 subunit of NF-κB
[9]; [17]
  arthritis index, postarthritis phase treatment: significantly inhibited when compared with the CIA mice
  body weight, postarthritis phase treatment: did not observe any significant change in body weight
  paw volume, postarthritis phase treatment: significantly inhibited when compared with the CIA mice
[9]; TIP3 10 nmol/g or MTX 2 mg/kg, i.p. daily from day 22
  loss of body weight: not observed
[9]; TIP3 10 nmol/g or MTX 2 mg/kg, i.p. daily from day 22, maximal score 16
  arthritis index: significantly decreased
[9]; TIP3 10 nmol/g or MTX 2 mg/kg, i.p. daily from day 22, plethysmometer
  relative paw volume (large paw volume): TIP3 (10 nmol/g)- and MTX-injected mice did not
[9]; i.p. once a day from day 22, vs CIA mice
  induction of RA (arthritic symptoms): significantly attenuated
[10]
  activation of ATF3: hindered the activation of NF-κB and ATF3
  activation of NF-κB: hindered the activation of NF-κB
  phosphorylation of ERK: inhibited the phosphorylation of MAPKs, including ERK, JNK, and p38
  phosphorylation of IRF3: hindered the activation of NF-κB and ATF3 and the phosphorylation of IRF3
  phosphorylation of JNK: inhibited the phosphorylation of MAPKs, including ERK, JNK, and p38
  phosphorylation of p38: inhibited the phosphorylation of MAPKs, including ERK, JNK, and p38
[11]
  cell viability / toxicity: did not have any toxic effects
[12]
  poly(I:C)-induced IFN-α secretion: also inhibited
  poly(I:C)-induced IFN-β secretion: also inhibited
  poly(I:C)-induced IL-6 secretion: also inhibited
[12]; poly(I:C)
  TLR3-mediated TNF-α secretion: significantly diminished the TLR3-mediated TNF-α secretion in a dose-dependent manner
[13]
  TLR3-mediated TNF-α secretion: significantly inhibited
[14]
  LPS-induced extracellular NO: significant reduction
[15]; TIP3 10 nmol/g, micro-CT
  bone destruction recovery (knee joint): remarkable recovery from the bone destruction
[15]; TIP3-treated CIA mice, Fig. 4j synovial hyperplasia score
  inflammation score: significantly lower inflammation score
[15]; prolonged TIP3 treatment
  synovial hyperplasia score: substantially reduces inflammation
[16]
  IL-6 secretion: significant dose-dependent inhibitory effect
  TNF-α secretion: significant dose-dependent inhibitory effect
